From ChEMBL document CHEMBL2434964, “Novel 1H-pyrrolo[2,3-b]pyridine derivative nortopsentin analogues: synthesis and antitumor activity in peritoneal mesothelioma experimental models” (J Med Chem, 2013)
Activity calls are given as the source filed them. The calls are words filed in the database; no cut-off is given here.

Legend:
Meso2 [1] = test: Induction of apoptosis in human Meso2 cells assessed as increase in caspase 3 activation at 12 to 24 […] hrs by DEVD-pNA substrate-based spectrofluorometric analysis relative to control; format: functional, cell-based
STO [2] = test: Induction of apoptosis in human STO cells assessed as increase in caspase 3 activation at 3 to 6 nM hrs by DEVD-pNA substrate-based spectrofluorometric analysis relative to control; format: functional, cell-based
[3] = Induction of apoptosis in human STO cells assessed as increase in caspase 9 activation at IC80 after 72 hrs by LEHD-pNA substrate-based spectrofluorometric analysis relative to control; format: functional
Procedure, shortened: (§1)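 Cells exposed 72 h at IC80, with 1% (v/v) DMSO controls. Caspase-9 activity read as LEHD-pNA cleavage and caspase-3 as DEVD-pNA cleavage, by spectrofluorometry (ex 380 nm/em 460 nm), reported as rfu. Mean ± SD of at least three experiments.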

[4] = Induction of apoptosis in human Meso2 cells assessed as increase in caspase 3 activation at IC80 after 72 hrs by DEVD-pNA substrate-based spectrofluorometric analysis relative to control; format: functional; procedure, shortened: as §1
Mus musculus [5] = test: Toxicity in athymic nude mouse xenografted with human STO cells assessed as body weight loss at 25 mg/kg, ip qd for 4 to 5 days per week for 35 days measured on day 17 post dose; format: organism-based; set-up: dose 25 mg/kg, route intraperitoneal; conditions: in vivo, in the assay text read “for 3 weeks measured on day 35” for “for 35 days measured on day 17 post dose”
Procedure, shortened: (§2)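 Female athymic Swiss nude mice bearing s.c. STO flank xenografts (10⁷ cells). Dosing i.p. qdx4-5/wx3w, starting the day after cell injection. Toxicity recorded as % body weight loss and lethal toxicity. Deaths in treated mice before the first control death were counted as toxic.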

Meso2 [6] = test: Induction of apoptosis in human Meso2 cells assessed as chromatin condensation at IC50 by fluorescence microscopy relative to control; format: functional, cell-based; conditions: TDE = time-dependent effect
STO [7] = test: Induction of apoptosis in human STO cells assessed as DNA fragmentation at IC50 by fluorescence microscopy relative to control; format: functional, cell-based; conditions: TDE = time-dependent effect
Mus musculus [8] = test: Toxicity in athymic nude mouse xenografted with human STO cells assessed as mortality at 25 mg/kg, ip qd for 4 to 5 days per week for 3 weeks measured on day 17 post dose; format: organism-based; set-up: dose 25 mg/kg, route intraperitoneal; conditions: in vivo
Procedure, shortened: (§3)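 Female athymic Swiss nude mice, 8-10 weeks old, given 10⁷ exponentially growing STO cells s.c. in the right flank. Dosing i.p. qdx4-5/wx3w, starting the day after cell injection. Toxicity was scored as body weight loss and lethal toxicity, reported as toxic deaths per treated group (n=8). Deaths in treated mice before the first control death were counted as toxic.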

Meso2 [9] = test: Induction of apoptosis in human Meso2 cells assessed as DNA fragmentation at IC50 by fluorescence microscopy relative to control; format: functional, cell-based; conditions: TDE = time-dependent effect
[10] = Cell cycle arrest in human Meso2 cells assessed as accumulation at G2/M phase at IC50 after 48 hrs by propidium iodide staining-based FACS-flow cytometry relative to control; format: functional
[11] = Cell cycle arrest in human STO cells assessed as reduction of cells at G1 phase at IC50 after 48 to 72 hrs by propidium iodide staining-based FACS-flow cytometry relative to control; format: functional
STO [12] = test: Induction of apoptosis in human STO cells assessed as inhibition of survivin phosphorylation at Thr34 at IC50 by Western blotting analysis; format: functional, cell-based
[13] = Cell cycle arrest in human Meso2 cells assessed as reduction of cells at G1 phase at IC50 after 48 to 72 hrs by propidium iodide staining-based FACS-flow cytometry relative to control; format: functional
STO [14] = test: Induction of apoptosis in human STO cells assessed as chromatin condensation at IC50 by fluorescence microscopy relative to control; format: functional, cell-based; conditions: TDE = time-dependent effect
[15] = Induction of apoptosis in human STO cells assessed as increase in caspase 3 activation at IC80 after 72 hrs by DEVD-pNA substrate-based spectrofluorometric analysis relative to control; format: functional; procedure, shortened: as §1
[16] = Cell cycle arrest in human STO cells assessed as increase in sub-G1 phase accumulation at IC50 after 72 hrs by propidium iodide staining-based FACS-flow cytometry relative to control; format: functional
[17] = target: Cyclin-dependent kinase 1/cyclin B1 (Homo sapiens) (UniProt P06493+P14635); test: Inhibition of CDK1/cyclin B in human STO cells using histone H1 as substrate assessed as histone H1 phosphorylation preincubated at IC50 by immunoprecipitate-based densitometric analysis; format: cell-based; conditions: TDE = time-dependent effect
Procedure, shortened: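 STO cells exposed at IC50 for 24, 48 and 72 h, with DMSO controls. Lysates immunoprecipitated with anti-cyclin B1, 4 h at 4°C. Precipitates incubated 20 min at 30°C with 3 μg histone H1, MgCl₂, cold ATP and [γ32P]ATP, pH 7.5. Products run on 12% SDS gel and quantified by densitometry as % of DMSO control.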

[18] = Cell cycle arrest in human Meso2 cells assessed as increase in sub-G1 phase accumulation at IC50 after 72 hrs by propidium iodide staining-based FACS-flow cytometry relative to control; format: functional
STO [19] = test: (§4) Cytotoxicity against human STO cells assessed as growth inhibition after 72 hrs by MTS assay; format: functional, cell-based
Procedure, shortened: (§5)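 Log-phase cells, 4500 per well, plated 24 h, then given 0.1–100 μM compound for 72 h; vehicle (DMSO) controls. MTS read-out at 490 nm as % of DMSO-treated cells. IC50 taken graphically from the dose-response curve. Eight replicates; mean ± SD of at least three independent experiments.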

[20] = as §4; format: functional, cell-based; procedure, shortened: as §5
[21] = Cell cycle arrest in human Meso2 cells assessed as accumulation at G2/M phase at IC50 after 72 hrs by propidium iodide staining-based FACS-flow cytometry relative to control; format: functional
[22] = target: Glycogen synthase kinase-3 beta (Homo sapiens, UniProt P49841); test: Inhibition of human GSK-3 beta after 30 mins by fluorescence assay
Procedure, shortened: (§6)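 Recombinant kinases (CDK1/cyclin B; GSK3β) in Omnia fluorescence assay with peptide substrate, ATP and DTT in kinase buffer, run 30 min at 30°C. Compound range 0.05-50 μM. Fluorescence read at ex 360/em 485 nm. IC50 taken graphically; mean ± SD of three independent experiments.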

[23] = Antitumor activity against human STO cells xenografted in athymic nude mouse assessed as tumor volume inhibition at 25 mg/kg, ip qd for 4 to 5 days per week for 3 weeks measured on day 17 post dose; format: functional; conditions: route intraperitoneal
Procedure, shortened: (§7)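 Female athymic Swiss nude mice, 8-10 weeks old; 10⁷ exponentially growing STO cells injected s.c. into right flank. Dosing i.p. qdx4-5/wx3w, starting the day after cell injection. Tumor volume = d²xD/2. TVI% = 100-(mean TV treated/mean TV control x 100), read 17 days after end of treatment (day 35). Two-tailed Student's t test.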

[24] = Cell cycle arrest in human STO cells assessed as accumulation at G2/M phase at IC50 after 72 hrs by propidium iodide staining-based FACS-flow cytometry relative to control; format: functional
[25] = Cytotoxicity against human W138 cells assessed as growth inhibition after 72 hrs by MTS assay; format: cell-based; conditions: WI-38, 72 h; procedure, shortened: as §5
[26] = Cell cycle arrest in human STO cells assessed as accumulation at G2/M phase at IC50 after 48 hrs by propidium iodide staining-based FACS-flow cytometry relative to control; format: functional
[27] = (§8) Cytotoxicity against human cells Meso2 assessed as growth inhibition after 72 hrs by MTS assay; format: functional, cell-based; conditions: Meso2, 72 h; procedure, shortened: as §5
Homo sapiens = organism: Homo sapiens; test: as §8; format: functional, cell-based; procedure, shortened: as §5
[28] = target: Cyclin-dependent kinase 1/cyclin B1 (Homo sapiens, UniProt P06493); test: Inhibition of human recombinant CDK1/cyclin B after 30 mins by fluorescence assay; format: protein-complex assay; procedure, shortened: as §6
[29] = Induction of apoptosis in human Meso2 cells assessed as increase in caspase 9 activation at IC80 after 72 hrs by LEHD-pNA substrate-based spectrofluorometric analysis relative to control; format: functional; procedure, shortened: as §1
STO [30] = test: Induction of apoptosis in human STO cells assessed as increase in caspase 3 activation at 0.3 to 0.6 uM hrs by DEVD-pNA substrate-based spectrofluorometric analysis in presence of paclitaxel; format: functional, cell-based
Meso2 [31] = test: Induction of apoptosis in human Meso2 cells assessed as increase in caspase 3 activation at 4 to 8 uM hrs by DEVD-pNA substrate-based spectrofluorometric analysis in presence of paclitaxel; format: functional, cell-based
Mus musculus [32] = test: Toxicity in athymic nude mouse xenografted with human STO cells assessed as body weight loss at 50 mg/kg, ip qd for 4 to 5 days per week for 3 weeks measured on day 17 post dose; format: organism-based; set-up: dose 50 mg/kg, route intraperitoneal; conditions: in vivo; procedure, shortened: as §2
STO [33] = test: Induction of apoptosis in human STO cells assessed as increase in caspase 3 activation at 0.3 to 0.6 uM hrs by DEVD-pNA substrate-based spectrofluorometric analysis relative to control; format: functional, cell-based
Meso2 [34] = test: Induction of apoptosis in human Meso2 cells assessed as increase in caspase 3 activation at 4 to 8 uM hrs by DEVD-pNA substrate-based spectrofluorometric analysis relative to control; format: functional, cell-based
Meso2 [35] = test: Potentiation of paclitaxel-induced cytotoxicity in human Meso2 cells assessed as inhibition of cell survival at 2 to 8 uM after 72 hrs by MTS assay; format: functional, cell-based
Procedure, shortened: (§9)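 Paclitaxel given for 24 h, then test compound added for 72 h more. Fixed paclitaxel:compound ratios were 1:100 in STO and 1:333 in MesoII. Survival by MTS at 490 nm. Expected additive effect taken as the product of single-agent effects. Interaction scored by Chou–Talalay combination index (<1 synergy).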

STO [36] = test: Potentiation of paclitaxel-induced cytotoxicity in human STO cells assessed as inhibition of cell survival at 0.15 to 0.6 uM after 72 hrs by MTS assay; format: functional, cell-based; procedure, shortened: as §9
[37] = Antitumor activity against human STO cells xenografted in athymic nude mouse assessed as tumor volume inhibition at 50 mg/kg, ip qd for 4 to 5 days per week for 3 weeks measured on day 17 post dose; format: functional; conditions: route intraperitoneal; procedure, shortened: as §7
Mus musculus [38] = test: Toxicity in athymic nude mouse xenografted with human STO cells assessed as mortality at 50 mg/kg, ip qd for 4 to 5 days per week for 3 weeks measured on day 17 post dose; format: organism-based; set-up: dose 50 mg/kg, route intraperitoneal; conditions: in vivo; procedure, shortened: as §3

Chain of Cyclin-dependent kinase 1/cyclin B1 (P06493 whole entry): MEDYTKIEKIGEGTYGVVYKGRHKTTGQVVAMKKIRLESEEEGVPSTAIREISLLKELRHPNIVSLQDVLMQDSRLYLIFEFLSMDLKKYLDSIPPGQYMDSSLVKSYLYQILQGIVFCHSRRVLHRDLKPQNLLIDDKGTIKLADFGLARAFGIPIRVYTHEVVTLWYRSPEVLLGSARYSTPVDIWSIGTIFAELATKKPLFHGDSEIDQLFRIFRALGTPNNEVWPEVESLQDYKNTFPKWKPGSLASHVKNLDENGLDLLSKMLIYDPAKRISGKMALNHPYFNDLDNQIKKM
Chain of Cyclin-dependent kinase 1/cyclin B1 (P14635 whole entry, further chain): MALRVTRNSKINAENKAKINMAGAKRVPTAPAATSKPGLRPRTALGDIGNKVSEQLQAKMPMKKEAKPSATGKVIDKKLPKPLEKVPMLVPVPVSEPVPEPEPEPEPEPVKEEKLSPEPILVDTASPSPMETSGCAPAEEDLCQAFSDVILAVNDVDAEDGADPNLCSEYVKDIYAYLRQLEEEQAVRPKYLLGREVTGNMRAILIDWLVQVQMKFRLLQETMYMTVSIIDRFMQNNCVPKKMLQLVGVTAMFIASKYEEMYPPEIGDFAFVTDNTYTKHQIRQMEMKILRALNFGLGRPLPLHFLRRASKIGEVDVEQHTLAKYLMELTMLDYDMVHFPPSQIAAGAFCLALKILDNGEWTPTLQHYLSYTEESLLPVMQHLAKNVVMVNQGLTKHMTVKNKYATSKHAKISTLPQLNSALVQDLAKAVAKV
Chain of Cyclin-dependent kinase 1/cyclin B1 (Homo sapiens) (P06493 whole entry, looked up): as the sequence (P06493 whole entry) above
Chain of Cyclin-dependent kinase 1/cyclin B1 (Homo sapiens) (P14635 whole entry, looked up): as the sequence (P14635 whole entry, further chain) above
Chain of Glycogen synthase kinase-3 beta (P49841 whole entry): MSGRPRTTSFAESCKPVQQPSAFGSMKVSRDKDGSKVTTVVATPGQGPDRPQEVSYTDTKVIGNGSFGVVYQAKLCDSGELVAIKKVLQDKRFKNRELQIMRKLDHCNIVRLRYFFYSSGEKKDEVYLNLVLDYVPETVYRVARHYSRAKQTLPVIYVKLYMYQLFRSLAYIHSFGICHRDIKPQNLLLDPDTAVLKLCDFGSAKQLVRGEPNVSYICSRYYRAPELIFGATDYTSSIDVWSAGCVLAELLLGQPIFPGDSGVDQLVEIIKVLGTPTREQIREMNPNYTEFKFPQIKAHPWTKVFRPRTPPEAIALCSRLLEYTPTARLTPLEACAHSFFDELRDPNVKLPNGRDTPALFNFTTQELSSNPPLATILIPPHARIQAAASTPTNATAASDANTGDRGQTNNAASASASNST

Structure (SMILES) | Activity (Meso2 [6]) | Activity (STO [7]) | Activity (Meso2 [9]) | Activity [10] [%] | Activity [11] | inhibition (STO [12]) | Activity [13] | Activity (STO [14]) | Activity [16] [%] | inhibition [17] | Activity [18] [%] | inhibition (STO [19]) | IC50 [20] [µM] | Activity [21] [%] | IC50 [22] [µM] | Activity [24] [%] | IC50 [25] [µM] | Activity [26] [%] | IC50 [27] [µM] | inhibition (Homo sapiens) | further results
CC(=O)O[C@H]1C(=O)[C@@]2(C)[C@H]([C@H](OC(=O)c3ccccc3)[C@]3(O)C[C@H](OC(=O)[C@H](O)[C@@H](NC(=O)c4ccccc4)c4ccccc4)C(C)=C1C3(C)C)[C@]1(OC(C)=O)CO[C@@H]1C[C@@H]2O |  |  |  |  |  |  |  |  |  |  |  |  |  |  |  |  |  |  |  |  | Activity (Meso2 [1]): Active; Activity (STO [2]): Active
Cn1cc(-c2nc(-c3cn(C)c4ncccc34)cs2)c2cc(F)ccc21 | tde | tde | tde | 33.3 | Active | Active | Active | tde | 26.5 | tde | 27.9 | Dose-dependent effect | 0.43 | 41.9 | 35.7 | 41.9 | > 100 | 33.3 | 4.85 | Dose-dependent effect | fold change (FC) [3]: 12; fold change (FC) [4]: 7.8; Activity (Mus musculus [5]): 7%; Activity (Mus musculus [8]): Non-toxic; fold change (FC) [15]: 10; inhibition in vivo at 25 mg/kg [23]: 58%; IC50 [28]: 0.86 µM; fold change (FC) [29]: 11.9
Cn1cc(-c2csc(-c3c[nH]c4ccccc34)n2)c2cccnc21 | tde | tde | tde | 33.3 | Active | Active | Active | tde | 25.8 | tde | 19.9 | Dose-dependent effect | 0.33 | 41.9 | 40.2 | 41.9 | > 100 | 33.3 | 4.11 | Dose-dependent effect | Activity (STO [30]): Active; Activity (Meso2 [31]): Active; Activity (Mus musculus [32]): 1%; Activity (STO [33]): Active; Activity (Meso2 [34]): Active; inhibition (Meso2 [35]): Active; inhibition (STO [36]): Active; inhibition in vivo at 50 mg/kg [37]: 75%; Activity (Mus musculus [38]): Non-toxic; IC50 [28]: 0.75 µM
Cn1cc(-c2nc(-c3c[nH]c4ncccc34)cs2)c2cc(F)ccc21 | tde | tde | tde | 33.3 | Active | Active | Active | tde | 27.6 | tde | 28.6 | Dose-dependent effect | 0.49 | 41.9 | 42.2 | 41.9 | > 100 | 33.3 | 25.1 | Dose-dependent effect | Activity (Mus musculus [5]): 4%; Activity (Mus musculus [8]): Non-toxic; inhibition in vivo at 25 mg/kg [23]: 73%; IC50 [28]: 0.89 µM
